Here are results for 9 compounds from ChEMBL document CHEMBL4396889, “From Inhibition to Degradation: Targeting the Antiapoptotic Protein Myeloid Cell Leukemia 1 (MCL1)” (J Med Chem, 2019).

In data set [1] the target is T1, Protein cereblon/Induced myeloid leukemia cell differentiation protein Mcl-1 (Homo sapiens) (UniProt Q07820+Q96SW2). As to the kind of experiment: Protac activity at Cereblon/MCL1 in human HeLa cell lysate assessed as MCL1 degradation incubated for 3 hrs by SDS-PAGE/immunoblot analysis. The data set is classed as subcellular. (In general: A western blot detects proteins with antibodies after separation by electrophoresis.)

The target in data set [2] is T1, Protein cereblon/Induced myeloid leukemia cell differentiation protein Mcl-1 (Homo sapiens). Briefly: Protac activity at Cereblon/MCL1 in human OPM2 cells after 48 hrs by immunoblot analysis. The data set is classed as cell-based. Put shortly: (§1)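 OPM2 multiple myeloma cells, wild type or CRBN-knockout, were treated for 48 h with degrader or DMSO vehicle. MCL1 long and short isoforms were detected by immunoblot and levels compared with DMSO controls.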

Data set [3] has the same target. Briefly: Protac activity at Cereblon/MCL1 in human OPM2 cell lysate assessed as induction of MCL1 polyubiquitination incubated for 3 hrs by SDS-PAGE/immunoblot analysis. The data set is classed as subcellular. Put shortly:
(§2)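 In vitro ubiquitinylation reactions; the target (MCL1 or BRD4) was then immunoprecipitated and the immunoprecipitate immunoblotted for ubiquitin.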

Data set [4] has as its target T2, Induced myeloid leukemia cell differentiation protein Mcl-1 (Homo sapiens, UniProt Q07820). Briefly: Binding affinity to His-tagged biotinylated human MCL1 by surface plasmon resonance method.
Data set [5] addresses T1, Protein cereblon/Induced myeloid leukemia cell differentiation protein Mcl-1 (Homo sapiens). As to the kind of experiment: Protac activity at Cereblon/MCL1 long isoform in wild type human OPM2 cells assessed as protein abundance at 50 nM after 48 hrs by immunoblot analysis relative to control. It counts as cell-based. The method, boiled down: as §1
The target is the same in data set [6]. As to the kind of experiment: Protac activity at Cereblon/MCL1 long isoform in wild type human OPM2 cells at 100 nM after 48 hrs by immunoblot analysis relative to control. It counts as cell-based. The method, boiled down:
as §1

For data set [7] the target is unchanged. As to the kind of experiment: Protac activity at Cereblon/MCL1 long isoform in wild type human OPM2 cells at 250 nM after 48 hrs by immunoblot analysis relative to control. It counts as cell-based. The method, boiled down:
as §1

The target is the same in data set [8]. Briefly: Protac activity at Cereblon/MCL1 long isoform in wild type human OPM2 cells at 500 nM after 48 hrs by immunoblot analysis relative to control. The data set is classed as cell-based. Put shortly: as §1
The target is the same in data set [9]. Briefly: Protac activity at Cereblon/MCL1 short isoform in wild type human OPM2 cells assessed as MCL1 short isoform abundance at 50 nM after 48 hrs by immunoblot analysis relative to control. It counts as cell-based. Put shortly: (§3)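 OPM2 wild-type cells, run alongside the CRBN-/- line, were treated for 48 h with compound or DMSO. The MCL1 long and short isoforms were then measured by immunoblot against the DMSO control.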

Data set [10] has the same target. As to the kind of experiment: Protac activity at Cereblon/MCL1 short isoform in wild type human OPM2 cells assessed as MCL1 short isoform abundance at 100 nM after 48 hrs by immunoblot analysis relative to control. The data set is classed as cell-based. The method, boiled down:
as §3

For data set [11] the target is unchanged. Briefly: Protac activity at Cereblon/MCL1 short isoform in wild type human OPM2 cells assessed as MCL1 short isoform abundance at 250 nM after 48 hrs by immunoblot analysis relative to control. It counts as cell-based. Put shortly: as §3
For data set [12] the target is unchanged. Briefly: Protac activity at Cereblon/MCL1 short isoform in wild type human OPM2 cells assessed as MCL1 short isoform abundance at 500 nM after 48 hrs by immunoblot analysis relative to control. It counts as cell-based. The method, boiled down:
as §3

For data set [13], the target named is T2, Induced myeloid leukemia cell differentiation protein Mcl-1. Briefly: Induction of MCL1 long isoform degradation in CRBN-/- human OPM2 cells assessed as protein abundance at 50 nM after 48 hrs by immunoblot analysis relative to control. The data set is classed as cell-based. Put shortly:
as §1

For data set [14] the target is unchanged. As to the kind of experiment: Induction of MCL1 long isoform degradation in CRBN-/- human OPM2 cells assessed as protein abundance at 100 nM after 48 hrs by immunoblot analysis relative to control. It counts as cell-based. Put shortly: as §1
Data set [15] shares this target. As to the kind of experiment: Induction of MCL1 long isoform degradation in CRBN-/- human OPM2 cells assessed as protein abundance at 250 nM after 48 hrs by immunoblot analysis relative to control. It counts as cell-based. The method, boiled down: as §1
Data set [16] shares this target. As to the kind of experiment: Induction of MCL1 long isoform degradation in CRBN-/- human OPM2 cells assessed as protein abundance at 500 nM after 48 hrs by immunoblot analysis relative to control. It counts as cell-based. The method, boiled down:
as §1

Data set [17] shares this target. As to the kind of experiment: Induction of MCL1 short isoform degradation in CRBN-/- human OPM2 cells assessed as protein abundance at 50 nM after 48 hrs by immunoblot analysis relative to control. It counts as cell-based. The method, boiled down:
as §1

Data set [18] shares this target. As to the kind of experiment: Induction of MCL1 short isoform degradation in CRBN-/- human OPM2 cells assessed as protein abundance at 100 nM after 48 hrs by immunoblot analysis relative to control. The data set is classed as cell-based. The method, boiled down: as §1
For data set [19] the target is unchanged. As to the kind of experiment: Induction of MCL1 short isoform degradation in CRBN-/- human OPM2 cells assessed as protein abundance at 250 nM after 48 hrs by immunoblot analysis relative to control. It counts as cell-based. Put shortly:
as §1

For data set [20] the target is unchanged. Briefly: Induction of MCL1 short isoform degradation in CRBN-/- human OPM2 cells assessed as protein abundance at 500 nM after 48 hrs by immunoblot analysis relative to control. It counts as cell-based. Put shortly: as §1
Data set [21] is described as follows: Half-life in human liver microsome pre-incubated for 10 mins followed by addition of NADPH regenerating system after 5 to 60 mins by LC/MS/MS analysis. The data set is classed as ADME. As to conditions: liver microsomes. Background: Liver microsomes are a subcellular fraction often used to study metabolism.
The target of data set [22] is Protein cereblon/Bromodomain-containing protein 4 (Homo sapiens) (UniProt O60885+Q96SW2). As to the kind of experiment: Protac activity at Cereblon/BRD4 in human OPM2 cell lysate assessed as induction of BRD4 polyubiquitination incubated for 3 hrs by SDS-PAGE/immunoblot analysis. It counts as subcellular. The method, boiled down:
as §2

Data set [23] concerns the target T2, Induced myeloid leukemia cell differentiation protein Mcl-1. Briefly: Binding affinity to MCL1 long isoform in human OPM2 incubated overnight using biotin labelled compound by streptavidin based immunoprecipitation method.
Data set [24] shares this target. As to the kind of experiment: Binding affinity to MCL1 short isoform in human OPM2 incubated overnight using biotin labelled compound by streptavidin based immunoprecipitation method.

Structures are written as SMILES. Activity calls are given as the source filed them. No cut-off for these calls is given here.

T2 sequence (Q07820 whole entry, canonical isoform): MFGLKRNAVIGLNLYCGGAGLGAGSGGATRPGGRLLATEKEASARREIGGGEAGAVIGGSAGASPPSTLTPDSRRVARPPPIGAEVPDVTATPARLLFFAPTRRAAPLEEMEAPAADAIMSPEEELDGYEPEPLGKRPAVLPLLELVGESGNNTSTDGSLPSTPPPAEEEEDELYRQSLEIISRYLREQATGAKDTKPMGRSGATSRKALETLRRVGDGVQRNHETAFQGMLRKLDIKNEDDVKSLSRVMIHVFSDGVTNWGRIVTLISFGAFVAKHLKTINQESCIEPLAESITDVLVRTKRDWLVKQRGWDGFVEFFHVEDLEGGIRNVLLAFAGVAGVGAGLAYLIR
T1 sequence (Q07820 whole entry, looked up): as the sequence (Q07820 whole entry, canonical isoform) above
T1 sequence (Q96SW2 whole entry, looked up): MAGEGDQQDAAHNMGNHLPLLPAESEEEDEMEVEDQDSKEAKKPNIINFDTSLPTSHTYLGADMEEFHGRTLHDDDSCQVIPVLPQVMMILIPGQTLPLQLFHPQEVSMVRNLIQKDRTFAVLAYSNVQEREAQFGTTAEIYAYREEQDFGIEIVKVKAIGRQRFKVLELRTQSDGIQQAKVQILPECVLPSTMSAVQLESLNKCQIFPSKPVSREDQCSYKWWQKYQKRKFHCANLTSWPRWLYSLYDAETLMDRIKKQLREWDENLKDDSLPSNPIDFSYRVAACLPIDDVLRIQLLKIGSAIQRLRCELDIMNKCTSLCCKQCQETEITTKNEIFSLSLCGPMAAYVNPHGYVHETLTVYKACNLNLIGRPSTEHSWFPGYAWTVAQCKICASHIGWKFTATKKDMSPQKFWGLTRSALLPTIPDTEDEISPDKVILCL
Protein cereblon/Bromodomain-containing protein 4 (Homo sapiens), sequence (Q96SW2 whole entry, looked up, other chains not shown): as the sequence (Q96SW2 whole entry, looked up) above

Take `Cc1nn(C)c(COc2ccc(N3CCN(S(=O)(=O)N(C)C)CC3)cc2)c1-c1cccc2c(CCCOc3cccc4ccccc34)c(C(=O)NCCCCNC(=O)COc3cccc4c3C(=O)N(C3CCC(=O)NC3=O)C4=O)n(CCN3CCOCC3)c12` (stereo unspecified): in [1], the outcome was inactive.

Consider `Cc1nn(C)c(COc2ccc(N3CCN(C(=O)CCCNC(=O)COc4cccc5c4C(=O)N(C4CCC(=O)NC4=O)C5=O)CC3)cc2)c1-c1cccc2c(CCCOc3cccc4ccccc34)c(C(=O)O)n(CCN3CCOCC3)c12` (stereo unspecified), for which the result in data set [1] and in [2] was inactive.

`Cc1nn(C)c(COc2ccc(N3CCN(C(=O)COc4cccc5c4C(=O)N(C4CCC(=O)NC4=O)C5=O)CC3)cc2)c1-c1cccc2c(CCCOc3cccc4ccccc34)c(C(=O)O)n(CCN3CCOCC3)c12` (stereo unspecified): the outcome in data set [1] and in data set [2] was inactive.

As for `Cc1nn(C)c(COc2ccc(N3CCN(S(=O)(=O)N(C)C)CC3)cc2)c1-c1cccc2c(CCCOc3cccc4ccccc34)c(C(=O)O)n(CCN3CCN(C(=O)CCC(=O)NCCCOCCOCCOCCCNC(=O)COc4cccc5c4C(=O)N(C4CCC(=O)NC4=O)C5=O)CC3)c12` (stereo unspecified), in [3], the result was Active.

For orientation: Kd means the constant that tells how readily two partners part at equilibrium. The low end stands for tighter binding, the high end for weaker binding. For orientation: half-life means how long it takes for the measured level to halve. Low readings indicate rapid decline, high ones slow decline. Take `Cc1nn(C)c(COc2ccc(N3CCN(S(=O)(=O)N(C)C)CC3)cc2)c1-c1cccc2c(CCCOc3cccc4ccccc34)c(C(=O)O)n(CCN3CCOCC3)c12`: the affinity in [4], expressed as Kd, was 19 nM. In addition, the Activity in data set [5] came out at 140%; in data set [6] it was 195%; in data set [7], 237%; in data set [8], 275%; in [9], 110%; in data set [10] it was 148%. Also, the Activity is 287% in [11]; 374% in data set [12]; 140% in [13]; 152% in data set [14]; 162% in data set [15]; 183% in data set [16]. The Activity in [17] turned out to be 100%; in [18], 111%; in data set [19], 154%; in data set [20], 286%. Further, the half-life in [21] came to 21.7 min.

For `Cc1sc2c(c1C)C(c1ccc(Cl)cc1)=N[C@@H](CC(=O)NCCCCNC(=O)COc1cccc3c1C(=O)N(C1CCC(=O)NC1=O)C3=O)c1nnc(C)n1-2` (stereo partly specified), in [22], the result was Active.

With `Cc1nn(C)c(COc2ccc(N3CCN(C(=O)CCC(=O)NCCCOCCOCCOCCCNC(=O)CCCC[C@@H]4SC[C@@H]5NC(=O)N[C@@H]54)CC3)cc2)c1-c1cccc2c(CCCOc3cccc4ccccc34)c(C(=O)O)n(CCN3CCOCC3)c12`, the outcome in data set [23] and in data set [24] was Active.

Turning to `Cc1nn(C)c(COc2ccc(N3CCN(C(=O)CCC(=O)NCCCOCCOCCOCNC(=O)COc4cccc5c4C(=O)N(C4CCC(=O)NC4=O)C5=O)CC3)cc2)c1-c1cccc2c(CCCOc3cccc4ccccc34)c(C(=O)O)n(CCN3CCOCC3)c12` (stereo unspecified), the result in data set [1] and in [2] was inactive.

Turning to `Cc1nn(C)c(COc2ccc(N3CCN(S(=O)(=O)N(C)C)CC3)cc2)c1-c1cccc2c(CCCOc3cccc4ccccc34)c(C(=O)O)n(CCN3CCN(C(=O)CCCC[C@@H]4SC[C@@H]5NC(=O)N[C@@H]54)CC3)c12`, the result in data set [23] and in data set [24] was Active.
